Assay outcomes as filed in PubChem BioAssay.
UBC9 SUMO inh – inhibitors of in vitro SUMOylation cascade, primary screen, biochemical, HTRF, uHTS. 0.36% of 290,000 active. HTRF SUMOylation assay, SAE1/SAE2 + UBC9. inhibition, % at 35 µM. AID 2006, 2009; in the data active means inhibition above about 50%, passing the limit was not always enough
eIF4E-4G inh – eIF4E–eIF4G protein interaction inhibitors, primary screen, biochemical, uHTS, TR-FRET, eIF4GI fragment. Eukaryotic translation initiation factor 4E (Mus musculus) + Eukaryotic translation …. TR-FRET eIF4E-eIF4GI(517-606) binding, 2 h. AID 782, 2007. inhibition, % at 21.7 µM. 0.37% of 220,000 active;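 active means inhibition above about 30%, limit read from the data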;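 further: 0% = full FRET control wells and 100% = background wells lacking eIF4GI fragment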
p47phox inh – p47phox/p22phox peptide binding inhibitors, primary screen, biochemical, uHTS, NADPH oxidase regulatory subunit | Neutrophil cytosol factor 1 (Homo sapiens), P14598 | fluorescence polarization, 2 h | inhibition, % at 24.7 µM | 0.53% of 220,000 active;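 active means inhibition above about 30%, limit read from the data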;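 further: 0% = p47phox with labelled peptide and 100% = labelled peptide alone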
Target sequence (P14598 whole entry, looked up): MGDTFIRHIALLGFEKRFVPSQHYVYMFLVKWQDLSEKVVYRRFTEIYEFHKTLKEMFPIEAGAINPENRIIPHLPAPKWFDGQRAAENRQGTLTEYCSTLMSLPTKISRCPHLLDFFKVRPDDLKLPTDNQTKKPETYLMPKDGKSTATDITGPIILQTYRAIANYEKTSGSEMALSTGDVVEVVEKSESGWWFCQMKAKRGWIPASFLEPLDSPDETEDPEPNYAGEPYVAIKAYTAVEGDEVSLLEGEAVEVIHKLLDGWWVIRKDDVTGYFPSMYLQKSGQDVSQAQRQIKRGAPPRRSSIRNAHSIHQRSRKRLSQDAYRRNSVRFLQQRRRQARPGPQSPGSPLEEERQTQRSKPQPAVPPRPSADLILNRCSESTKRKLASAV
p97 ATPase inh – inhibitors of human p97 ATPase, primary screen, biochemical; 0.42% of 220,000 active; recombinant p97 ATPase, Kinase-Glo ATP luminescence, 3 h; Transitional endoplasmic reticulum ATPase (Homo sapiens), P55072; inhibition, % at 8 µM;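 further: 0% = DMSO vehicle and 100% = wells lacking enzyme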
14-3-3 Bad inh – inhibitors of 14-3-3 zeta/Bad binding, primary screen, biochemical, TR-FRET, bovine 14-3-3 zeta; 14-3-3 protein zeta/delta (Bos taurus), P63103; TR-FRET 14-3-3zeta/Dy647-pBad peptide displacement, 1 h; inhibition, % at 21.7 µM; AID 781, 2007; 0.71% of 220,000 active;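 active means inhibition above about 70%, limit read from the data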;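 further: 0% = full 14-3-3 plus peptide FRET controls and 100% = background without 14-3-3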
TbMetRS inhib – T. brucei MetRS inhibitors, primary screen, biochemical, luminescence | methionyl-tRNA synthetase (Trypanosoma brucei brucei) | purified T. brucei MetRS, ATP depletion, Kinase-Glo luminescence | inhibition, % at 11.9 µM | 0.4% of 360,000 active | AID 624268, 2012;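 active means inhibition above a per-plate cutoff of the control wells' mean inhibition plus 3 SD, cut at about 5.5% in these data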;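 further: 0% = DMSO wells median and 100% = median of wells with control inhibitor compound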
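System: purified T. brucei MetRS enzyme / Detection: Kinase-Glo luciferase luminescence reporting remaining unconsumed ATP / Medium: HEPES buffer with MgCl2, KCl, DTT, spermine, BSA, pyrophosphatase / Replication: singlicate, one well per compound / Evaluation: percent inhibition relative to median high and low control wells / Schedule: 2 h aminoacylation at 25 °C after 15 min preincubation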
Tb MetRS conf – T. brucei MetRS inhibitors, confirmation, biochemical, luminescence; T. brucei MetRS enzyme, luminescence (ATP depletion); AID 624412, 2012; inhibition, % at 11.9 µM; shares compounds with TbMetRS inhib; 93% of 1,400 active; in the data active means inhibition above about 7%
Jurkat tox – Jurkat T cell cytotoxicity, cytotoxicity control for T. brucei MetRS inhibitor project, luminescence, high throughput; Jurkat cells viability, ATP luminescence; inhibition, % at 8.3 µM; shares compounds with TbMetRS inhib; 12% of 1,400 active;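 further: 0% = vehicle and 100% = reference inhibitor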
TbMetRS FP orth – T. brucei MetRS inhibitors, orthogonal assay for T. brucei MetRS inhibitor project, biochemical, fluorescence polarization; shares compounds with TbMetRS inhib; purified T. brucei MetRS; inhibition, % at 11.9 µM; 44% of 1,400 active; AID 651607, 2012; in the data active means inhibition above about 17%;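 further: 0% = vehicle wells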
An asterisk follows results filed as active; x = not tested or not shown. Shown are actives, neighbours in structure and some others; about 1.6% of the full set was active somewhere. Unless noted, no stated cut-off is given here; in the data, active means inhibition above about 15%; inactive means the rest.

SMILES	UBC9 SUMO inh	eIF4E-4G inh	p47phox inh	p97 ATPase inh	14-3-3 Bad inh	TbMetRS inhib	Tb MetRS conf	Jurkat tox	TbMetRS FP orth
COC(=O)C[C@@H]1CC[C@@H](NC(=O)Nc2cc(F)ccc2F)[C@@H](CO)O1	x	x	x	x	x	-0.4	x	x	x
O=C(C/C=N\OCc1ccc([N+](=O)[O-])cc1)Nc1ccc(Cl)cc1	-17.3	1.7	1.4	1.5	-7.5	74.1*	101.1*	-3.0	80.3*
CCOc1ccc(C(=O)Nc2cc(C)on2)cc1	5.2	1.4	-9.8	0.9	-10.8	-0.3	x	x	x
Nc1nnc(CC(=O)N/N=C/c2ccc(-c3ccc(F)cc3)o2)s1	2.2	-9.0	-3.4	-2.6	-4.7	6.4*	2.1	6.0	1.3
Cc1cccc(OCCSCc2nc3ccccc3[nH]2)c1	-25.4	-1.7	-64.5	-0.3	12.4	8.7*	19.6*	-1.5	5.8
CC(CCc1ccccc1)NC(=O)c1ccc(-n2cncn2)c([N+](=O)[O-])c1 (centres undefined)	x	x	x	x	x	25.6*	54.9*	5.1	30.7*
Cc1ccc(C(=O)N(CC(=O)Nc2ccc(Cl)c(Cl)c2)Cc2ccco2)cc1	10.1	3.8	-11.4	0.5	7.5	0.6	x	x	x
COc1ccc(OC)c(CN2C(=O)CSCC2(C)C(=O)Nc2c(C)cccc2C)c1 (centres undefined)	x	x	x	x	x	-0.8	x	x	x
O=C(NCc1nc2ccccc2[nH]1)C1=C[C@@H](c2ccccc2)C[C@@H](OCc2ccc(CO)cc2)O1	1.5	0.8	x	-1.2	-0.1	77.3*	103.7*	-4.0	84.4*
C/C(CC(=O)Nc1cccc(Br)c1)=N\NC(=O)c1ccc(O)cc1O	11.6	x	x	x	x	27.0*	98.4*	1.3	80.2*
COc1ccccc1N1C(=O)c2ccccc2NC1c1ccc(O)cc1 (centres undefined)	29.8	x	x	x	x	6.8*	5.4	-8.9	0.8
S=C(NCc1ccc(Cl)cc1)NN1CCOCC1	6.8	-4.4	0.2	2.8	-15.1	0.5	x	x	x
OC1(c2cccc(C(F)(F)F)c2)CCN(c2ncnc3c2[nH]c2ccccc23)CC1	x	8.9	-55.1	9.6	-6.3	6.1*	14.3*	15.6*	8.6
CCN(CC)CCNC(=O)c1ccc(NC(=O)c2ccc(-n3cncn3)c([N+](=O)[O-])c2)cc1	x	x	x	x	x	17.4*	36.5*	6.5	9.8
NC(=O)c1[nH]cnc1N	-3.8	x	x	x	x	-0.3	x	x	x
COc1ccc2[nH]c(C)c(C(=O)CN3CCN(C(=O)c4ccco4)CC3)c2c1	10.7	-1.9	-1.0	3.5	7.2	0.3	x	x	x
O=C(COc1ccccc1Cl)NNC(=O)c1ccc(-n2cncn2)c([N+](=O)[O-])c1	x	x	x	x	x	12.7*	42.5*	-3.7	21.4*
COC(=O)Cn1c(=NC(=O)c2nc3ccccc3s2)sc2cc(S(C)(=O)=O)ccc21	5.2	-0.6	-34.4	3.7	-11.5	x	x	x	x
O=C(CSc1ccc(-c2nc3ccccc3[nH]2)cn1)N1CCN(C(=O)c2ccco2)CC1	42.8	8.4	-8.9	4.2	14.0	7.8*	14.7*	15.2*	12.3
CC(C)(CO)NS(=O)(=O)c1ccc2c(c1)Cc1cc(S(=O)(=O)NC(C)(C)CO)ccc1-2	7.0	x	x	x	x	-1.9	x	x	x
NS(=O)(=O)c1ccc(CCNC(=O)Nc2ccc(Cl)c(Cl)c2)cc1	21.0	1.6	-15.0	-0.7	-7.9	15.2*	23.1*	18.0*	19.3*
Clc1ccc2[nH]c3c(NCCCN4CCOCC4)ncnc3c2c1	-29.7	1.0	-2.9	3.3	4.2	45.1*	56.5*	6.2	47.6*
